FN deposition inh – fibronectin deposition inhibition | AH1F fibroblasts, Alexa488-fibronectin deposition fluorescence, overnight | inhibition, % at 12.6 µM | hit rate 0.086% among 350,000;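 active = mean inhibition across replicates of 30% or more, regardless of how many single replicates reach that level; inconclusive = mean under 30% yet at least half of replicates reach 30%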;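 also: positive control wells lacked labelled fibronectin entirely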
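Assay system: AH1F fibroblast monolayer, labelled fibronectin deposition. Amount: 10000 cells per well. Also added: labelled fibronectin 24 nM. Compound: single-point pinned compound. Incubation: cell attachment 1 h, compound and FN exposure overnight. Detection: fluorescence after three HBSS washes, excitation 485 nm, emission 525 nm. Read-out: inhibition of fibronectin deposition signal.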
FGF22 binding – binders of recombinant human FGF22 by thermal shift. SYPRO orange fluorescence; percent of sucrose octasulfate shift, DMSO zero. activity (Tm shift, normalised), % at 9.99 µM. hit rate 1.5% among 340,000;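 active = mean Tm shift, scaled 0 neutral to 100 positive control, at about 1.3% or above, every replicate too, limit read from the data; inconclusive = no clear call, values can overlap the other calls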
MLL AF4-AF9 inh – inhibitors of human MLL-AF4/AF9 interaction; P42568; AlphaScreen, biotin-AF4 peptide binding to FLAG-AF9; inhibition, % at 10 µM; hit rate 0.47% among 350,000;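 active = every replicate reaching a set inhibition limit, whatever the replicate mean, cut at about 25% in these data; inconclusive = mean inhibition reaches that limit but some replicates miss it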;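 also: 0% = plate neutral control median and 100% = total signal loss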
Target sequence (P42568 whole entry, looked up): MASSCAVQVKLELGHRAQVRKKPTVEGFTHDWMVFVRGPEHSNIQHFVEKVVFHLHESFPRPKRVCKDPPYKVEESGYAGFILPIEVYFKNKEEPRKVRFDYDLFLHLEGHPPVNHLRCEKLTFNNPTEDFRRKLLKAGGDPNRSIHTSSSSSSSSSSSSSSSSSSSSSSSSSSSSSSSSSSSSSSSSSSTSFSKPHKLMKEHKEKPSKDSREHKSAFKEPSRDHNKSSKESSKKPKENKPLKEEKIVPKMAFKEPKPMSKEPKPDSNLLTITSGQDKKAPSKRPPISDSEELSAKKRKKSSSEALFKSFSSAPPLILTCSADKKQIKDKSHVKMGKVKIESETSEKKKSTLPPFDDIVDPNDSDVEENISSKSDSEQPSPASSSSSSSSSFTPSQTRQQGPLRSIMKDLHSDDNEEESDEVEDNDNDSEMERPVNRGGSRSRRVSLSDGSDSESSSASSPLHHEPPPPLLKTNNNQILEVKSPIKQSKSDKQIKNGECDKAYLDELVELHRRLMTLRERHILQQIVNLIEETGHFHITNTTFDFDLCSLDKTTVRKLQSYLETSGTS
ARNT TACC3 PPI – disrupts binding between human ARNT and TACC3 | Q9Y6A5 | AlphaScreen His-ARNT PAS-B/GST-TACC3 binding, luminescence; TACC3 fragment carries E629A point mutation | inhibition, % at 9.99 µM | hit rate 0.66% among 390,000 | AID 623870;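 active = mean inhibition of replicates at least 50% and at least half of replicates each reaching 50%; inconclusive = half or more replicates reach 50% but mean below 50%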;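 also: 0% = complete ARNT plus TACC3 wells and 100% = ARNT alone without TACC3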
PDI inh – blocks human protein disulfide isomerase activity | PDI insulin aggregation turbidity, A650, 90 min | inhibition, % at 10 µM | hit rate 0.052% among 350,000 | AID 588391;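 active = mean inhibition across replicates of 30% or more, whatever share of single replicates reach that level; inconclusive = mean inhibition below 30% while every single replicate reaches 30%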
ERp5 block – ERp5 (human) disulfide isomerase inhibition; inhibition, % at 9.99 µM; ERp5 insulin aggregation, absorbance 650 nm, 90 min; Q15084; hit rate 0.05% among 350,000;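 active = mean replicate inhibition above about 25%, with every replicate also reaching it, limit read from the data, passing the limit was not always enough; inconclusive = only one of those two criteria met; inactive = neither criterion met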
* hit, by the source's call; ? = inconclusive; nt = not tested or not shown; + = active, no number. A selection: hits, their analogues and other compounds. The true share with any hit is near 2.1%.

SMILES	FN deposition inh	FGF22 binding	MLL AF4-AF9 inh	ARNT TACC3 PPI	PDI inh	ERp5 block
O=C(CSc1nc2ncccc2[nH]1)NC1CCCC1	-21.8	0.0	39.7*	-2.7	nt	-6.7
Cc1ccccc1-c1ccccc1N	-6.8	44.2*	-5.2	nt	1.2	1.1
NC(=O)COC(=O)/C=C/c1cccc(Br)c1	1.1	43.0*	-1.9	0.2	11.2	-1.9
O=C(NCc1ccccn1)Nc1cccc(NC(=O)NCc2ccccn2)c1	0.9	nt	nt	78.2*	4.1	nt
CCC(=O)Nc1ccc(Cl)c(NC(=S)NC(=O)COc2ccccc2)c1	-4.7	43.6*	0.5	-6.8	2.0	1.6
COC(=O)CNC(=O)COC(=O)/C=C/c1ccc2ccccc2n1	-5.9	43.1*	1.3	-2.4	10.0	-5.8
CC(C)NC(=O)N(C)C[C@H]1Oc2ccccc2CC(=O)N(C)C[C@H]1C	5.4	nt	nt	nt	nt	nt
Cc1ccnc(NC(=O)c2cccc([N+](=O)[O-])c2C)c1	-1.0	43.2*	2.2	5.9	-5.2	-4.4
CNC(=O)c1c(NC(=O)CS(=O)(=O)c2ccccc2)sc(C)c1C	-4.8	-0.2	3.2	1.4	8.6	3.9
O=C(CCCC(=O)N/N=C\c1ccccn1)N/N=C\c1ccccn1	-12.9	-0.1	1.9	14.8	3.2	4.0
C[C@@H]1CN([C@@H](C)CO)C(=O)Cc2cc(NC(=O)CCCN(C)C)ccc2O[C@H]1CN(C)C(=O)Nc1ccc(F)cc1	nt	0.0	-0.9	-12.6	nt	-0.4
CCCC#Cc1ccc2c(c1)O[C@H](CN(C)C(C)=O)[C@H](C)CN([C@@H](C)CO)S2(=O)=O	9.8	-0.9	-0.7	-0.3	nt	-5.3
CN(C)S(=O)(=O)c1ccc(SCC(=O)Nc2cccc(S(=O)(=O)N3CCCC3)c2)nc1	9.5	-0.5	1.4	-2.3	-6.8	-8.3
CCCN1C[C@@H](C)[C@H](OC)CN(C)C(=O)c2cc(NC(=O)c3cnccn3)ccc2OC[C@H]1C	-6.0	-0.4	0.8	-3.1	nt	-6.7
COc1ccc2c3c(n(C)c2c1)[C@H](CO)NCC31CCN(Cc2ccc(-c3ccccn3)cc2)CC1	nt	-0.1	30.3*	nt	nt	10.9
O=C(c1cccc(F)c1)N1CC2(C1)[C@@H](c1ccccc1)[C@@H](CO)N2C(=O)C1CCC1	-1.7	nt	0.8	nt	nt	2.1
COCC1=C2[C@@H](c3ccccc3)OB(O)C[C@@H]2[C@@H]2C(=O)N(Cc3ccccc3)C(=O)[C@@H]2C1	nt	nt	1.4	14.1	nt	-8.2
O=C(Cc1ccccc1)N/N=C/c1cc(Br)cc(Br)c1O	7.2	-0.1	-1.6	2.5	-13.4	2.0
CCOC(=O)C1=C(C)Nc2ccccc2N=C1NC(=O)/C=C/c1ccc(OC)cc1OC	nt	43.5*	1.2	-5.3	1.9	-3.5
Cc1cccc(Oc2ccc(S(=O)(=O)N3CCCCC3)cc2N)c1	6.8	0.2	0.8	1.2	0.9	-2.0
CC(=O)Nc1cccc(-c2cc(NC(C)=O)c3ncc(-c4cccc(C(C)=O)c4)n3c2)c1	-12.1	43.2*	-0.3	nt	-7.0	3.6
COc1ccccc1CNC(=O)C1(C)Oc2cccnc2NC1=O (centres undefined)	-3.3	0.1	-2.0	0.8	3.7	2.2
CCCNC(=O)COC(=O)c1ccc(S(=O)(=O)N2CCCC2)cc1	3.2	43.9*	-1.3	-4.8	-6.2	-3.7
CCN(CC)C(=O)C1=C(C)N(Cc2ccccc2)C(=O)C(CC(=O)NCc2ccco2)C1 (centres undefined)	1.8	43.1*	1.5	nt	-1.3	4.8
CC1=[N+](C)c2c(ccc3cccnc23)C1(C)C	-44.7	-0.4	28.9*	15.5	1.1	3.0
SMILES	FN deposition inh	FGF22 binding	MLL AF4-AF9 inh	ARNT TACC3 PPI	PDI inh	ERp5 block
COc1cccc(/C=N/Nc2nc3ccccc3n3cnnc23)c1O	11.9	0.8	0.0	84.9*	-1.7	-2.0
Cc1ccc(NC(=S)Nc2cc(C(=O)O)ccc2N2CC3CC(C2)c2cccc(=O)n2C3)cc1C (centres undefined)	4.6	-0.2	1.8	23.9	3.0	-6.6
O=C(NCc1ccco1)c1cc(-c2ccccc2)on1	nt	nt	nt	-10.1	-2.2	nt
O=S(=O)(CCN1C=CC(C(F)(F)F)=NCC1)c1ccc(Cl)cc1Cl	2.7	0.0	43.9*	-5.1	-2.1	2.1
c1cncc(-c2nc(NCC3CCCO3)c3ccccc3n2)c1 (centres undefined)	nt	nt	nt	nt	0.1	nt
S=C(Nc1ccc2nc(-c3ccccn3)c(-c3ccccn3)nc2c1)N1CCCCCC1	0.0	-0.1	-0.7	8.4	-4.9	-2.2
CSc1nc(C(=O)N2CCc3c([nH]c4ccccc34)C2c2ccccn2)cs1 (centres undefined)	-2.5	-0.2	11.8	2.5	6.8	?
Cc1cccc(-c2nnc3n2N=C(c2ccccc2)CS3)c1	+	nt	nt	4.6	-0.3	nt
CNC[C@H]1Oc2ccc(NC(=O)C3CC3)cc2C(=O)N([C@@H](C)CO)C[C@H]1C	nt	0.1	-2.6	-0.9	nt	14.0
O=C(c1cc(F)ccc1F)C1CCCN(C(=O)CCN2CCCCO2)C1 (centres undefined)	nt	43.0*	-1.1	1.0	-5.4	1.8
N#C/C(=C/c1ccccc1)C(=O)NCc1ccccc1	1.7	43.5*	1.0	-3.6	-3.0	-7.7
O=c1c2c(-c3cccs3)csc2ncn1/N=C/c1ccccn1	-1.4	0.0	1.4	13.3	3.5	-2.1
O=C(CSc1n[nH]c(=O)[nH]c1=O)NC1CC1	7.4	43.9*	-0.5	-4.6	3.7	-6.3
Cc1cccc(NC(=O)C(=O)N/N=C/c2ccncc2)c1	-4.3	43.5*	0.2	nt	-2.1	2.4
CO[C@@H](CN(C)Cc1cc(F)ccc1F)[C@@H](C)CN([C@H](C)CO)S(=O)(=O)c1ccc(F)cc1	nt	0.0	-4.0	2.0	nt	-2.0
COc1ccc(S(=O)(=O)N(C)C[C@H]2Oc3ccc(NC(=O)CCN4CCOCC4)cc3CC(=O)N([C@@H](C)CO)C[C@@H]2C)cc1	1.1	0.2	-0.9	-2.5	nt	-3.7
Cc1ccc(C(=O)Oc2ccccc2N2C(=O)C3CCC(C)CC3C2=O)cc1 (centres undefined)	0.3	nt	nt	-3.4	1.1	nt
O=C(CSc1ncccn1)N1CCc2ccccc2C1	-10.4	0.1	-1.7	6.3	-2.4	0.9
CCCNC(=O)[C@H]1[C@H](CO)[C@H]2Cn3c(ccc(-c4ccccc4)c3=O)[C@@H]1N2C(=O)C1CC1	nt	0.1	-0.7	-0.1	nt	0.9
Cc1c(CCC(=O)O)c(=O)oc2cc3oc4c(c3cc12)CCCC4	2.2	-0.1	-1.6	0.6	1.4	4.2
CCNC(=O)[C@@H]1[C@@H](CO)[C@@H]2Cn3c(cccc3=O)[C@H]1N2Cc1cc(F)ccc1F	nt	nt	-4.4	nt	nt	0.2
C[C@H]1CN([C@@H](C)CO)C(=O)c2cc(C#Cc3cccnc3)cnc2O[C@H]1CN(C)Cc1ccncc1	2.5	0.2	nt	2.3	nt	nt
O=C(CCN1C(=O)C2C3C=CC(C3)C2C1=O)N1CCCCC1 (centres undefined)	nt	43.2*	-1.2	-0.1	1.9	-0.9
